Data set [1] in a line: Oral bioavailability in BALB/cAnNCrl mouse at 10 mg/kg. The class given is ADME, organism-based. To be noted: in vivo. In a few lines: (§1)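 Female BALB/cAnNCrl mice, at least 6 weeks old. The oral arm was gavage at 10 mL/kg in DMSO/water 1:19. The iv arm was 2 mg/kg (~4 μmol/kg) at 10 mL/kg in DMSO/Tween-20/water 10:1:89, sampled at seven or eight points from 5 min to 18 or 24 h. Three mice per time point, terminal cardiac blood, plasma.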

Data set [2] is described as follows: Tmax in BALB/cAnNCrl mouse at 10 mg/kg, po. The class given is ADME, organism-based. The arrangement: dose 10 mg/kg, route oral. The following applies: in vivo. In a few lines:
(§2)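 Female BALB/cAnNCrl mice, at least 6 weeks old, dosed once by oral gavage at 10 mL/kg in DMSO/water 1:19 v/v. Blood was taken at six or eight time points from 15 min to 18 or 24 h, three mice per time point, by terminal cardiac puncture under halothane or isoflurane into heparinized syringes. Plasma was snap frozen and stored at -70 °C.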

Data set [3] is described as follows: Cmax in BALB/cAnNCrl mouse at 10 mg/kg, po. Also on record: dose 10 mg/kg, route oral. It is filed as ADME, organism-based. To be noted: in vivo. In a few lines: as §2
In data set [4] the target is T1, Serine/threonine-protein kinase B-raf (Homo sapiens, UniProt P15056, V600E). The data set is described as follows: Inhibition of BRAF V600E mutant ERK phosphorylation in human WM266.4 cells. It is filed as cell-based. In a few lines:
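WM266.4 melanoma cells, which carry mutant V600E BRAF, exposed to inhibitor for 6 h. ERK phosphorylation (pERK) measured and IC50 derived. Run in triplicate, with a few compounds measured once.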

The nature of data set [5]: Growth inhibition of human WM266.4 cells expressing BRAF V600E mutant after 5 days by SRB assay. It is filed as functional. To be noted: WM 266-4, 120 h.
A short description of data set [6]: Half life in BALB/cAnNCrl mouse at 10 mg/kg, po. Also on record: dose 10 mg/kg, route oral. The following applies: in vivo. The class given is ADME, organism-based. In a few lines: as §2
The target in data set [7] is T1, Serine/threonine-protein kinase B-raf. The data set is described as follows: Inhibition of human BRAF V600E mutant expressed in baculovirus system. In a few lines:
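Isolated purified V600E BRAF kinase with a 45 min incubation. Enzyme inhibition measured and IC50 derived. Run in triplicate, with one compound measured once.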

Data set [8] in a line: Growth inhibition of human WM266.4 cells expressing BRAF V600E mutant after 96 hrs by SRB assay.
Data set [9] in a line: Growth inhibition of wild type human WM1361 cells after 5 days by SRB assay. To be noted: WM1361, 120 h. (Sulforhodamine B stains cellular protein and so reports cell mass.)
Data set [10] can be described thus: Selectivity ratio of GI50 for human WM266.4 cells expressing BRAF V600E mutant to GI50 for human WM1361 cells.
Data set [11] is described as follows: Half life in BALB/cAnNCrl mouse at 20 mg/kg, po. It is filed as ADME, organism-based. Also on record: dose 20 mg/kg, route oral. To be noted: in vivo. In a few lines: as §2
Another data set relates to Liver microsomes. The data set is described as follows: Metabolic stability in human liver microsomes. It is filed as ADME, Microsome. In a few lines:
(§3)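 Phase I microsomal incubation of compound at 10 μM for 30 min, stopped with 3 volumes of methanol containing 500 nM roscovitine as internal standard. Parent and metabolites were measured by LC-MS, positive-ion electrospray, on a polar reversed-phase column.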

A short description of data set [12]: Metabolic stability in mouse liver microsomes. The class given is ADME, Microsome. In a few lines: as §3
(In general: Microsomes from liver hold many membrane-bound enzymes, among them those of drug oxidation.)

Data set [13] can be described thus: Cmax in BALB/cAnNCrl mouse at 20 mg/kg, po. It is filed as ADME, organism-based. Also on record: dose 20 mg/kg, route oral. To be noted: in vivo. In a few lines: as §2
The nature of data set [14]: Tmax in BALB/cAnNCrl mouse at 20 mg/kg, po. Also on record: dose 20 mg/kg, route oral. The following applies: in vivo. The class given is ADME, organism-based. In a few lines: as §2
Data set [15] can be described thus: Oral bioavailability in BALB/cAnNCrl mouse at 20 mg/kg. It is filed as ADME, organism-based. To be noted: in vivo. In a few lines: as §1
A short description of data set [16]: Ratio of plasma concentration in Crl:CD1-Foxn1nu mouse to GI50 for human WM266.4 cells xenografted in Crl:CD1-Foxn1nu mouse. The following applies: in vivo. It is filed as ADME. For orientation: A xenograft is tissue or cells of one species grown in another, often human tumour cells in immunodeficient mice.

This is an account of results in ChEMBL document CHEMBL1156296, “Development of novel, highly potent inhibitors of V-RAF murine sarcoma viral oncogene homologue B1 (BRAF): increasing cellular potency through optimization of a distal heteroaromatic group” (J Med Chem, 2010).

Each structure is given as a SMILES string. A value given as a limit tells only on which side of the number the result lay.

T1 sequence (P15056 2-766 V600E limits assumed): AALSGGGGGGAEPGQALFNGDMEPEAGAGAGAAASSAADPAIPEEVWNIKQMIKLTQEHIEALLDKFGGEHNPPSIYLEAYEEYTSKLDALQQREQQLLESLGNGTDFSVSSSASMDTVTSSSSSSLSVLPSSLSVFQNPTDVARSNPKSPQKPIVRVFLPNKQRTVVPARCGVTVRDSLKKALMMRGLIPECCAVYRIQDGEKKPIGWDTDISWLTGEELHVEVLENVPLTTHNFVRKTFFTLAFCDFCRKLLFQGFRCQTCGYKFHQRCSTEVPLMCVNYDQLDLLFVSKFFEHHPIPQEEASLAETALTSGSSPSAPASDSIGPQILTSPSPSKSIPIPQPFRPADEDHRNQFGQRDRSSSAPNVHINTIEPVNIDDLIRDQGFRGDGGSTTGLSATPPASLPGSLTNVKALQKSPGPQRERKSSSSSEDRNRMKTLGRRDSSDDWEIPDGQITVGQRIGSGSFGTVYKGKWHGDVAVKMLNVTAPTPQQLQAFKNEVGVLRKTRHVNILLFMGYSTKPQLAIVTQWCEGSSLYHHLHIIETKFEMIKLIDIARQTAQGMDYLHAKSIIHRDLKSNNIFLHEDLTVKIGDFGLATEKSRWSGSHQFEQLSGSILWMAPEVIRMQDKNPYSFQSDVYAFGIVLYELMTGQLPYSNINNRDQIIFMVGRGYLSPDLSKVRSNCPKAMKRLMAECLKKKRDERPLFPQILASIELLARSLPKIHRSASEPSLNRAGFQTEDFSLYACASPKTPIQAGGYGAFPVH

Turning to `Cc1ccc(-n2nc(C(C)(C)C)cc2NC(=O)Nc2ccc(Oc3ccnc4[nH]c(=O)n(C)c34)cc2)cc1`, the bioavailability (usually dose-corrected exposure relative to a reference, in per cent) in data set [1] turned out to be 34%. Besides, the Tmax (in general, the time from dosing to the highest level) in data set [2] worked out at 1 h. Also, the Cmax (usually the maximum level reached in the sampled fluid or tissue) in data set [3] was 39.6 µM. For the same compound, the IC50 (commonly the concentration that inhibits the measured activity by half) was 90 nM in [4] and 202 nM in [7]. Also, the GI50 (commonly the concentration at which growth is held to half of that of the control) in data set [5] was found to be 66 nM. The half-life (usually how long it takes for the measured level to halve) in data set [6] was 3.4 h.
As to `Cc1ccc(-n2nc(C(C)(C)C)cc2NC(=O)Nc2ccc(Oc3ccnc4c3[nH]c(=O)n4C)cc2)cc1`, the IC50 in [4] came out at 36 nM; in data set [7] it was 3000 nM. In addition, in [8], growth was halved (GI50) at 52 nM.
`CC(C)(C)c1cc(NC(=O)Nc2ccc(Oc3ccnc4[nH]c(=O)[nH]c34)cc2F)n(-c2ccccc2)n1`: the bioavailability in [1] came out at 24%. In addition, the Tmax in data set [2] is 0.25 h. In data set [3], the Cmax was determined as 15 µM. In addition, the IC50 in [4] was determined as 135 nM; in [7], 75 nM. Moreover, the values for the GI50 in data set [5] and in data set [9] were 39 nM and 660 nM, respectively. This compound showed a half-life in data set [6] of 2.8 h. The “fold change (FC)” value in [10] is given as 17.
On to `Cn1c(=O)[nH]c2nccc(Oc3ccc(NC(=O)Nc4cc(C(C)(C)C)nn4-c4ccccc4)c4ccccc34)c21`, for which the results for the IC50 in [4] and in data set [7] were 19 nM and 251 nM, respectively. The GI50 was determined as 24 nM in [5] and 1200 nM in data set [9]. This compound also showed a half-life in data set [11] of 1.91 h. Further, the Stability (in the data set with Liver microsomes; in data set [12]) was below 30% each time. Further, the Cmax in data set [13] stood at 35.5 µM. In addition, the Tmax in [14] is 1.5 h. In addition, the “fold change (FC)” value in [10] was found to be 49. Further, the bioavailability in data set [15] was 33%.
In [1], `Cc1ccc(-n2nc(C(C)(C)C)cc2NC(=O)Nc2ccc(Oc3ccnc4[nH]c(=O)n(C)c34)c3ccccc23)cc1` returned a bioavailability of 43%. Moreover, the Tmax in data set [2] was 1 h. The compound also registered a Cmax in data set [3] of 43.3 µM. The figures for the IC50 in data set [4] and in data set [7] were 26 nM and 2280 nM, respectively. Moreover, in [5], the GI50 came out at 16 nM. Further, the Stability (in the data set on Liver microsomes; in data set [12]) was below 30% in each case. Moreover, in data set [6], the half-life is 8.4 h.
In turn, `Cc1ccc(-n2nc(C(C)(C)C)cc2NC(=O)Nc2ccc(Oc3ccnc4[nH]c(=O)[nH]c34)cc2F)cc1` registered a bioavailability in data set [1] of 7%. Further, the Tmax in [2] is 1.5 h. Also, the peak level in [3] (Cmax) was 7.42 µM. In addition, the figures for the IC50 in [4] and in data set [7] were 40 nM and 110 nM, respectively. The GI50 in data set [5] worked out at 46 nM; in data set [9], 790 nM. Moreover, the half-life in [6] was 5.3 h. In addition, the “fold change (FC)” value in [10] was determined as 17.
For `CC(C)(C)c1cc(NC(=O)Nc2ccc(Oc3ccnc4[nH]c(=O)[nH]c34)cc2)n(-c2ccccc2)n1`, the IC50 in data set [4] is 620 nM; in data set [7], 94 nM. The results for the GI50 in [5] and in data set [9] were 390 nM and 3200 nM, respectively. In addition, the “fold change (FC)” value in data set [10] is 8.
Take `Cc1ccc(-n2nc(C(C)(C)C)cc2NC(=O)Nc2ccc(Oc3ccnc4[nH]c(=O)[nH]c34)cc2)cc1`: the results for the IC50 in [4] and in [7] were 420 nM and 142 nM, respectively. Besides, in data set [5], the GI50 is 300 nM. The half-life in [11] is 4 h. For the same compound, in data set [13], the Cmax was 3.67 µM. In addition, the Ratio in [16] is reported as 12. Moreover, the Tmax in data set [14] was determined as 0.5 h. The compound further returned a bioavailability in data set [15] of 6.5%.
`CNC(=O)c1cc(Oc2ccc(NC(=O)Nc3ccc(Cl)c(C(F)(F)F)c3)cc2)ccn1` [SORAFENIB] came in with a GI50 in data set [9] of 4500 nM. Moreover, the “fold change (FC)” value in data set [10] was found to be 1.
